Shown are actives, neighbours in structure and some others; about 1.7% of the full set was active somewhere.
Myeloid diff MLP – induction of myeloid progenitor differentiation, primary screen, cell-based, flow cytometry, MLPCN library. calls only at 10 µM. ER-HoxA9 myeloid progenitors, lysozyme-GFP differentiation. hit rate 1% among 360,000;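 active = normalized GFP-positive differentiation at or above the plate's own cutoff, the solvent-only control mean plus 3 SD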;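 also: cells exposed to compound for four days before flow analysis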
Vif inh – HIV Vif self-association inhibitors, primary screen, imaging, HEK293T, single point. hit rate 0.35% among 340,000. AID 602346, 2012. inhibition, % at 7.49 µM. HEK293T cells, Vif self-association by quenched fluorescence, 24 h; in the data active = inhibition above about 50%, passing the limit was not always enough
DSG3 Ab inh – inhibitors of pemphigus antibody binding to DSG3, primary screen, biochemical, bead-based, flow cytometry, scFv-GFP | DSG3-coupled beads, scFv-anti-DSG3-GFP binding; hits give low values | binding (percent of control), % at 10 µM | hit rate 0.48% among 310,000;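 active = binding more than 3 SD below its plate's average and above zero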;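 also: hits lower antibody fragment binding to DSG3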
Target sequence (P32926 whole entry, looked up, the tested form may be a part): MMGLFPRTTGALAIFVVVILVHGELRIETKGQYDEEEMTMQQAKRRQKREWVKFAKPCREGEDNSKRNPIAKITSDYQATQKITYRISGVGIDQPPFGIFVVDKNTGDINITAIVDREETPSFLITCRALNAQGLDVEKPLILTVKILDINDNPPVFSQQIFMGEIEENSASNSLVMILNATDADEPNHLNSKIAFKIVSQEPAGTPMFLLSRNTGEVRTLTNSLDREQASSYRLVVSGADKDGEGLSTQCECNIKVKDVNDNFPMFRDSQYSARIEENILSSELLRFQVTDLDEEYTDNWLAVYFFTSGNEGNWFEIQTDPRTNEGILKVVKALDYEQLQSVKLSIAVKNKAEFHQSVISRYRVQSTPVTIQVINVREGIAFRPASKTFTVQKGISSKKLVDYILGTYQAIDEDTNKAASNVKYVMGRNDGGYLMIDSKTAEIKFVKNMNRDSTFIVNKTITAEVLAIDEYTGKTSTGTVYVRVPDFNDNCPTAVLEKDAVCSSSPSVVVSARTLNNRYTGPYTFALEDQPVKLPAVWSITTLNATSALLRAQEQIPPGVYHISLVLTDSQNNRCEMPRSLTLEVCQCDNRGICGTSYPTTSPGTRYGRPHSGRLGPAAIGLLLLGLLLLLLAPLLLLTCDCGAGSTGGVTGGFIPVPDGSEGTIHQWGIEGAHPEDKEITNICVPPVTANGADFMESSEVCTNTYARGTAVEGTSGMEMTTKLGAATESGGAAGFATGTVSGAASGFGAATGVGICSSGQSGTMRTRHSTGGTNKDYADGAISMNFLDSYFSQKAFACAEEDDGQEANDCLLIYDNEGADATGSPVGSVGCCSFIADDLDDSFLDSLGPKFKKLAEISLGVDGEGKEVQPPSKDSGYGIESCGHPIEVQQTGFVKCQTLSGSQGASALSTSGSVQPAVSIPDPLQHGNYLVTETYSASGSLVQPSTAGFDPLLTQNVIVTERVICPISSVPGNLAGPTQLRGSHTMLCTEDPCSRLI
T cell HTS – modulators of CD8 T cell-vesicle binding, primary screen, mouse 2C CD8+ T cells, flow cytometry; 2C CD8+ T cell-vesicle binding; hits give low values; response (vesicle binding), % at 7 µM; AID 2052, 2009; hit rate 0.068% among 330,000;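 active = response, share of CD8 T cells binding vesicles, and their 90th percentile fluorescence all below set limits, cut at about 80% in these data, passing the limit was not always enough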;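 also: values below 100% mean blocked vesicle binding to the CD8+ T cells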
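Assay system – 2C mouse CD8+ T cells · Also added – QL9-loaded Drosophila micro-vesicles · Timing – Cell–vesicle co-incubation 1.5 h at 37 °C, staining 20 min on ice · Signal – flow cytometry of vesicle-bound cells · Measure – percent CD8+ FL2 mean versus row control · Controls – Peptide-free naked vesicles (low) and QL9 vesicles with 0.7% DMSO vehicle (high)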
Myeloid diff CP1 – inducers of myeloid progenitor differentiation, confirmation, cell-based, GFP/Mac1 flow cytometry, cherry pick 01. shares compounds with Myeloid diff MLP. ER-HoxA9 myeloid progenitors, GFP/Mac1 double-positive flow. calls only. hit rate 2% among 2,300. AID 651706, 2012;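 active = share of green or green-and-red cells above 9 and 9% in run 1 or 4 and 3% in run 2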
GFP autofluor – counter-screen for myeloid differentiation promoters: compound fluorescence | hit rate 7.4% among 2,300 | fluorescence response, % (no concentration beside the values) | ER-HoxA9 myeloid progenitors, no estrogen, GFP autofluorescence flow cytometry; vehicle wells 0%, positive control 100% | shares compounds with Myeloid diff MLP;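 active = over 5% cells positive for green fluorescent reporter, or over 2% positive for both it and APC stain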
Numbers stand for hits; i = inactive; nt = not tested or not shown; + = active, no number.

SMILES	Myeloid diff MLP	Vif inh	DSG3 Ab inh	T cell HTS	Myeloid diff CP1	GFP autofluor
CCOc1ccccc1NC(=O)NC1(C(=O)NCc2cccnc2)CCCCC1	i	i	nt	i	i	i
CC(C)COC(=O)N(C)C[C@H]1OCc2cnnn2CCCC(=O)N([C@H](C)CO)C[C@@H]1C	i	i	i	nt	nt	nt
Cn1cccc1-c1cc(C(=O)N/N=C/c2ccc(F)cc2)[nH]n1	i	i	nt	i	nt	nt
C=C(C)CSc1nc(N)c2c(C)c(C)sc2n1	i	i	i	i	nt	nt
CCCCn1nc(NC(=O)CCC)c2cc3cc(OC)ccc3nc21	i	i	i	i	i	i
COc1cc(C2C3=C(CC(C)(C)CC3=O)Nc3ccccc3N2C(C)=O)cc(OC)c1OC (configuration not stated)	i	i	i	i	i	i
O=c1[nH]c2ccccc2n2c(C(F)(F)F)nnc12	+	i	i	i	i	5.7
COc1ccc(NC(=O)/C(=C\c2ccco2)NC(=O)c2ccco2)cc1	i	i	nt	i	i	i
O=C(O)CN(c1ccccn1)S(=O)(=O)c1ccc(Cl)cc1	+	i	nt	i	i	i
COc1ccc(C(=O)NC2CCCCCC2)cc1S(=O)(=O)N1CCCc2ccccc21	i	i	i	i	i	i
Cc1ccc(C2=NCCNC2=O)c(C)c1	i	nt	i	i	i	i
O=C(NCCCCc1ccccc1)C12CN(Cc3ccccc3)CC1C(c1ccc([N+](=O)[O-])cc1)=NO2 (configuration not stated)	+	nt	i	i	i	i
COc1cc(/C=C2\SC(=S)N(Nc3ncc(C(F)(F)F)cc3Cl)C2=O)ccc1O	i	i	i	i	nt	nt
COc1cccc(OC(C)c2ccnc3nc(/N=C/N(C)C)nn23)c1 (configuration not stated)	i	i	i	i	i	i
CC1=Nc2ccc3ccccc3c2C1(C)C	+	53	i	i	i	i
CC(C)Cn1c([N+](=O)[O-])nc2c1c(=O)[nH]c(=O)n2C	nt	i	i	i	nt	nt
CCN(CC)C(=O)[C@H]1C[C@H](CC(=O)NC(C)(C)C)C(=O)N2CCc3c([nH]c4cc(-c5ccco5)ccc34)[C@]12C	+	nt	i	nt	i	i
COc1ccccc1NS(=O)(=O)c1cc([N+](=O)[O-])ccc1N/N=C/c1c[nH]c2ccccc12	+	i	i	i	i	46.2
CCOC(=O)Cc1c(C)nc2cc(C)nn2c1C	i	i	i	i	nt	nt
CCCN1CCC(N2CCN(c3cccc(C(F)(F)F)c3)CC2)CC1	+	nt	i	i	i	i
NC1=NC2(CCCCC2)N(c2ccc(F)cc2)C(N)=N1	i	i	i	i	nt	nt
CCCCCNc1nc2sc3c(c2c(=O)n1-c1cccc(Cl)c1)CCN(C)C3	+	i	i	i	i	i
COC(=O)[C@]12CCCCC=C1N(Cc1ccc3c(c1)OCO3)C(=O)[C@H](CC(=O)N1CCN(C(=O)c3ccco3)CC1)C2	i	nt	nt	nt	nt	nt
c1ccc(Cc2nn3c(Cn4nnc5ccccc54)nnc3s2)cc1	i	i	i	i	i	i
CCOC(=O)CCCCCC(=O)Nc1ccc2c(c1)CC(=O)N([C@@H](C)CO)C[C@H](C)[C@@H](CN(C)C(=O)Nc1ccc3c(c1)OCO3)O2	i	i	i	i	nt	nt
SMILES	Myeloid diff MLP	Vif inh	DSG3 Ab inh	T cell HTS	Myeloid diff CP1	GFP autofluor
Cc1cc(C)c(NC(=O)C2CCCN(S(=O)(=O)c3c(C)noc3/C=C/N(C)C)C2)c(C)c1 (configuration not stated)	i	i	i	i	nt	nt
CCC(C(=O)Nc1sc(C(N)=O)c(C)c1C(=O)OC)c1ccccc1 (configuration not stated)	i	i	i	i	i	i
O=C(CN(CC1CCCO1)C(=O)CCC(=O)Nc1nccs1)NCC1CCCO1 (configuration not stated)	i	i	nt	i	nt	nt
Oc1ccc(C=NN=Cc2ccco2)c(O)c1	i	i	i	nt	nt	nt
O=C1/C(=C\c2ccco2)SC(=S)N1Cc1ccccc1	i	i	i	i	i	i
Nc1nc(SCc2ccccc2)c2ncn(C3CCCO3)c2n1 (configuration not stated)	i	i	nt	nt	i	i
Cc1nn(Cc2cccc(C(=O)Nc3ccn(Cc4c(F)c(F)cc(F)c4F)n3)c2)c(C)c1[N+](=O)[O-]	i	i	i	i	nt	nt
COc1cccc(-c2nnc3n2N=C(c2cc(OC)ccc2OC)CS3)c1	+	i	nt	i	i	11
CC1(C(=O)NS(=O)(=O)c2ccc(F)cc2F)CCN1C(=O)C1(c2ccc(Cl)cc2)CC1 (configuration not stated)	i	i	nt	nt	nt	nt
Cc1ccc(Cc2c[nH]c(=S)s2)cc1	+	i	i	i	i	i
Cc1cc(OCC[N+]2(C)CCCCC2)nc2ccccc12	i	i	i	i	i	i
Cc1ccccc1NC(=O)Nc1nnc([C@@H]2C[C@H](O)[C@@H](CO)O2)s1	i	i	nt	nt	nt	nt
CCOC(=O)C1=CNS(=O)(=O)NC1c1ccccc1 (configuration not stated)	i	i	i	nt	nt	nt
CN(Cc1ccccc1)C(=O)c1ccc(Cc2cn(C)c3ccccc23)nc1	i	nt	nt	nt	nt	nt
O=C(CSc1nc(=O)n(CCCN2CCOCC2)c2c1CCCC2)Nc1ccc(F)cc1F	+	i	i	i	i	i
C[C@H]1CN([C@@H](C)CO)C(=O)c2cc(Br)cnc2O[C@@H]1CN(C)C(=O)Nc1ccc(C(F)(F)F)cc1	i	i	nt	nt	nt	nt
Cc1ccc(-c2cc(C(=O)NN=C3CCCC3)c3ccccc3n2)cc1	i	i	i	i	i	i
CCCNS(=O)(=O)c1cccc(C(=O)NC2CCCc3ccccc32)c1 (configuration not stated)	i	i	i	i	i	i
CC(O)(c1cccc(F)c1)c1nc(-c2cccc3cccnc23)cs1 (configuration not stated)	i	i	nt	nt	nt	nt
CC(C)(C)C(=O)Nc1nc2c(s1)CN(Cc1ccccc1)CC2	i	i	i	i	i	i
CN(C)c1ccc(CNCc2cccnc2)cc1	i	i	i	i	i	i

Compound activity from PubChem BioAssay.
